Experiment [1] concerns Human immunodeficiency virus 1. Briefly: Selectivity for wild type HIV1 virus over HIV1 K103N mutant. In kind it is functional.
Experiment [2] relates to Human immunodeficiency virus 1. Briefly: Selectivity for wild type HIV1 virus over HIV1 Y181C mutant. The format is functional.
Experiment [3] concerns Human immunodeficiency virus 1. Briefly: Selectivity for wild type HIV1 virus over HIV1 L100I mutant. In kind it is functional.
For experiment [4], the system named is Human immunodeficiency virus 1. Briefly: Selectivity for wild type HIV1 virus over HIV1 K103N/L100I mutant. In kind it is functional.
Experiment [5] deals with Human immunodeficiency virus 1. Briefly: Antiviral activity against wild type HIV1 virus. The format is functional, organism-based. Summed up: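 HEK 293T cells grown in DMEM with 10% FBS and Pen/Strep/Glutamine. Seeded at 700 cells/well, cultured 24 h at 37 °C under 5% CO₂. Serially diluted compound in DMSO added, then 1 h at 37 °C. HIV reporter virus added at MOI about 1.0, cells cultured a further 48 h at 37 °C. Luciferase read-out with Bright-Glo reagent.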

For a further experiment, the system named is HEK293. Briefly: Cytotoxicity against HEK293T cells. In kind it is functional. The conditions noted are these: Homo sapiens. An outline of the steps:
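293T cells seeded at 700 cells/well and cultured 24 h at 37 °C under 5% CO₂. Serially diluted compound in DMSO added to uninfected cells, then a further 48 h at 37 °C. Viability read by fluorescence after Alamar Blue (diluted 1:1 in DMEM) and 4 h at room temperature.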

Experiment [6] relates to Human immunodeficiency virus 1. Briefly: Antiviral activity against HIV1 K103N mutant. In kind it is functional, organism-based. An outline of the steps:
(§1)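 HEK 293T cells grown in DMEM with 10% FBS and Pen/Strep/Glutamine. Cells seeded at 700 cells/well and cultured 24 h at 37 °C under 5% CO₂. Compounds serially diluted in DMSO were added and incubated 1 h at 37 °C. Cells were then infected with HIV reporter virus at MOI ~1.0 and cultured a further 48 h at 37 °C. Read-out was luciferase activity (Bright-Glo).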

Experiment [7] relates to Human immunodeficiency virus 1. Briefly: Antiviral activity against HIV1 Y181C mutant. The format is functional, organism-based. An outline of the steps:
as §1

The subject of experiment [8] is Human immunodeficiency virus 1. Briefly: Antiviral activity against HIV1 L100I mutant. The format is functional, organism-based. An outline of the steps:
as §1

In experiment [9] the test system is Human immunodeficiency virus 1. Briefly: Antiviral activity against HIV1 K103N/L100I mutant. In kind it is functional, organism-based. Summed up: as §1
Experiment [10] has as its target Human immunodeficiency virus type 1 reverse transcriptase (Human immunodeficiency virus 1, UniProt Q72547). Briefly: Inhibition of HIV1 reverse transcriptase.

As usually defined, the EC50 is the concentration at which the effect is half-maximal. A lower EC50 goes with greater potency. For orientation: CC50 means the concentration at which the toxic effect on the cells reaches its halfway point. Higher therefore signals better tolerance by the cells. In the case of `COc1ccc([C@H]2CC(=O)N(c3cccc(NS(=O)(=O)c4c(F)cccc4F)c3)C2)cc1OC1CCCC1`, the Selectivity ratio was found to be 9.4 in [1], 27 in experiment [2], 1.4 in experiment [3] and 1 in experiment [4]. Besides, the EC50 worked out at 48 nM in experiment [5]; 451 nM in [6]; 1300 nM in experiment [7]; 68 nM in [8]; 52 nM in [9]. In the experiment with HEK293, this compound showed a 50% cytotoxic concentration (CC50) of over 10000 nM.

For `COc1ccc([C@H]2CC(=O)N(c3cccc(NS(=O)(=O)c4ccccc4C)c3)C2)cc1OC1CCCC1`, the Selectivity ratio in experiment [1] was 4.9; in experiment [2] it was 10; in experiment [3], 0.42; in experiment [4], 0.7. The EC50 in [5] stood at 24 nM; in [6], 117 nM; in [7], 246 nM; in experiment [8], 10 nM; in [9] it was 17 nM. This compound also showed a CC50 with HEK293 of over 10000 nM.

Consider `COc1ccc([C@H]2CC(=O)N(c3cccc(NS(=O)(=O)c4cccc(Cl)c4C)c3)C2)cc1OC1CCCC1`, for which the Selectivity ratio in experiment [1] stood at 8.1; in experiment [2] it was 19; in experiment [3], 0.4; in [4], 0.5. The EC50 was 20 nM in experiment [5]; 162 nM in experiment [6]; 389 nM in experiment [7]; 8 nM in [8]; 10 nM in [9]. For the same compound, the CC50 with HEK293 is over 10000 nM.

Consider `COc1cccc(S(=O)(=O)Nc2cccc(N3C[C@@H](c4ccc(OC)c(OC5CCCC5)c4)CC3=O)c2)c1`, for which the Selectivity ratio in experiment [1] is reported as 26; in experiment [2], 40; in [3] it was 1.3; in experiment [4], 3. Further, the EC50 in [5] is 25 nM; in [6] it was 656 nM; in experiment [7], 990 nM; in experiment [8], 33 nM; in [9], 76 nM. Besides, the CC50 with HEK293 was over 10000 nM.

For orientation: IC50 means the midpoint of a concentration-inhibition curve. In turn, `COc1ccc([C@H]2CC(=O)N(c3cccc(N)c3)C2)cc1OC1CCCC1` gave an IC50 in [10] of 2000 nM. In addition, a half-maximal effect in experiment [5] (EC50) was put at 125 nM. The CC50 in the experiment on HEK293 is over 10000 nM.

With `Cc1ccnc2c1NC(=O)c1cccnc1N2C1CC1` [NEVIRAPINE], the Selectivity ratio was 101 in experiment [1], over 200 in experiment [2], 3.2 in [3] and 88 in [4]. In addition, the EC50 in [5] is 50 nM; in [6], 5050 nM; in experiment [7] it was over 10000 nM; in experiment [8], 164 nM; in experiment [9], 4390 nM. The compound further came in with a CC50 with HEK293 of over 10000 nM.

As to `COc1ccc([C@H]2CC(=O)N(c3cccc(NS(=O)(=O)c4cc(Br)c(Cl)s4)c3)C2)cc1OC1CCCC1`, the Selectivity ratio in experiment [1] was 12; in experiment [2], 16; in [3], 0.84; in experiment [4], 2. For the same compound, the EC50 stood at 46 nM in [5]; 542 nM in [6]; 753 nM in experiment [7]; 39 nM in [8]; 95 nM in experiment [9]. In addition, in the experiment on HEK293, the CC50 is over 10000 nM.

Consider `COc1ccc([C@H]2CC(=O)N(c3cccc(NS(=O)(=O)c4cccc(F)c4)c3)C2)cc1OC1CCCC1`, for which the Selectivity ratio turned out to be 6 in [1], 16 in experiment [2], 0.46 in experiment [3] and 0.6 in experiment [4]. The EC50 came out at 43 nM in experiment [5]; 261 nM in [6]; 684 nM in experiment [7]; 20 nM in [8]; 26 nM in [9]. This compound yielded a CC50 with HEK293 of over 10000 nM.

In the case of `COc1ccc([C@H]2CC(=O)N(c3cccc(NS(=O)(=O)c4cccc(Cl)c4)c3)C2)cc1OC1CCCC1`, the Selectivity ratio is 27 in experiment [1], 93 in experiment [2], 1.6 in experiment [3] and 2.2 in [4]. The EC50 in [5] is 25 nM; in [6], 689 nM; in [7], 2320 nM; in [8], 40 nM; in [9] it was 56 nM. The CC50 in the experiment on HEK293 was over 10000 nM.

`COc1ccc([C@H]2CC(=O)N(c3cccc(NS(=O)(=O)c4ccccc4F)c3)C2)cc1OC1CCCC1`: the Selectivity ratio in experiment [1] is listed as 4.2; in experiment [2], 21; in [3], 0.53; in experiment [4], 0.64. Also, the concentration giving a half-maximal response (EC50) in [5] is 64 nM; in experiment [6], 269 nM; in experiment [7], 1500 nM; in experiment [8], 34 nM; in [9], 41 nM. Moreover, the CC50 with HEK293 is over 10000 nM.

Take `COc1ccc([C@H]2CC(=O)N(c3cccc(NS(=O)(=O)c4cccc(C)c4)c3)C2)cc1OC1CCCC1`: the Selectivity ratio amounted to 3.4 in [1], 6.2 in [2], 0.3 in [3] and 0.41 in [4]. The EC50 in experiment [5] came to 46 nM; in experiment [6], 158 nM; in [7] it was 284 nM; in experiment [8], 14 nM; in experiment [9], 19 nM. In the experiment on HEK293, this compound returned a CC50 of over 10000 nM.

Values taken from ChEMBL document CHEMBL1138087, “Synthesis and evaluation of N-aryl pyrrolidinones as novel anti-HIV-1 agents. Part 1” (Bioorg Med Chem Lett, 2006).
